Active and inactive are the calls of the source. The calls are words filed in the database; no cut-off is given here.
Key:
[1] = system: Hepatitis C virus; experiment: Antiviral activity against EGFP-fused HCV JFH-1 harboring K78E/E2-G451R/NS3-M260K/NS5A-T462I mutation infected in human Huh7.5.1 cells assessed as combination index after 2 days in presence of ribavirin by qRT-PCR analysis; assay type: functional, Hepacivirus hominis
In short: (§1)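 In HCVcc-infected Huh7.5.1 cells (1×10^4/well, overnight, 37 °C), compound was given at various concentrations alone or with the named approved antiviral. After 2 days HCV RNA was quantified by qRT-PCR to derive the combination index.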

[2] = Selectivity index, ratio of CC50 for human Huh7.5.1 cells to EC50 for DENV infected in human Huh7.5.1 cells; assay type: toxicity, cell-based; conditions: read-out: Ratio CC50/EC50
In short: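 SI from two assays. Antiviral: Huh7.5.1 cells infected with DENV II or ZIKV at MOI 0.1; viral RNA measured by qRT-PCR after 3 days; EC50 taken at 50% RNA reduction. Cytotoxicity: cells seeded at 1×10^4/well, given serially diluted compound for 48 h, then WST-1 absorbance (OD450/OD630) read for CC50.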

[3] = system: Hepatitis C virus; experiment: Antiviral activity against EGFP-fused HCV JFH-1 harboring K78E/E2-G451R/NS3-M260K/NS5A-T462I mutation infected in human Huh7.5.1 cells assessed as reduction in viral RNA level after 2 days in presence of IFNalpha by qRT-PCR analysis; assay type: functional, organism-based; conditions: Hepacivirus hominis
In short: (§2)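 Huh7.5.1 cells at 1×10^4/well, grown overnight at 37 °C. HCVcc was mixed with serially diluted compound (top 30 or 6 μM), given alone or with the named drug, and added to the cells. Viral RNA was read by qRT-PCR after 2 days. EC50 is the concentration giving 50% RNA reduction.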

[4] = Selectivity index, ratio of CC50 for human Huh7.5.1 cells to EC50 for EGFP-fused HCV JFH-1 harboring K78E/E2-G451R/NS3-M260K/NS5A-T462I mutant infected in human Huh7.5.1 cells; assay type: toxicity, cell-based; conditions: read-out: Ratio CC50/EC50
[5] = Selectivity index, ratio of CC50 for human Caco2 cells to EC50 for MERS-CoV infected in human Caco2 cells; assay type: toxicity, cell-based; conditions: read-out: Ratio CC50/EC50
[6] = system: Hepatitis C virus; experiment: Antiviral activity against EGFP-fused HCV JFH-1 harboring K78E/E2-G451R/NS3-M260K/NS5A-T462I mutation infected in human Huh7.5.1 cells assessed as combination index after 2 days in presence of cyclosporin A by qRT-PCR analysis; assay type: functional, Hepacivirus hominis; in short: as §1
[7] = system: Hepatitis C virus; experiment: Antiviral activity against HCV infected in human Huh7.5.1 cells assessed as decrease in viral infection in presence of uridine; assay type: functional, organism-based, Hepacivirus hominis; conditions: Huh-7.5.1
In short: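 HCV antiviral EC50 in Huh7.5.1 cells was measured with 0.5 mM uridine supplemented, and compared with the EC50 obtained without uridine.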

[8] = Selectivity index, ratio of CC50 for African green monkey Vero cells to EC50 for RSV infected in African green monkey Vero cells; assay type: toxicity; conditions: read-out: Ratio CC50/EC50
[9] = Cytotoxicity against human Huh7.5.1 cells infected with ZIKV assessed as decrease in cell viability after 48 hrs by WST1 assay; assay type: cell-based
In short: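 Cells seeded at 1 × 10^4 per well and cultured overnight at 37 °C, then incubated 48 h with serially diluted compounds. Viability read with WST-1 reagent as absorbance at OD450/OD630.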

[10] = system: Hepatitis C virus; experiment: Antiviral activity against GFP-fused HCV JFH-1 harboring K78E/E2-G451R/NS3-M260K/NS5A-T462I mutant infected in human Huh7.5.1 cells assessed as reduction in viral infection preincubated for 2 hrs followed by viral infection and measured after 48 hrs by epifluorescence microscopic analysis; assay type: functional, organism-based; conditions: Hepacivirus hominis
In short: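 Huh7.5.1 cells at 3×10^4/well, cultured overnight at 37 °C in 5% CO2, were pretreated 2 h with compound over 0.0004–0.05 μM. Cells were then infected with HCV-GFP at MOI 1, and GFP expression was imaged by epifluorescence microscopy at 48 hpi.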

[11] = system: Hepatitis C virus; experiment: Antiviral activity against EGFP-fused HCV JFH-1 harboring K78E/E2-G451R/NS3-M260K/NS5A-T462I mutation infected in human Huh7.5.1 cells assessed as combination index after 2 days in presence of telaprevir by qRT-PCR analysis; assay type: functional, Hepacivirus hominis; in short: as §1
[12] = system: Hepatitis C virus; experiment: Antiviral activity against EGFP-fused HCV JFH-1 harboring K78E/E2-G451R/NS3-M260K/NS5A-T462I mutation infected in human Huh7.5.1 cells assessed as reduction in viral RNA level after 2 days in presence of telaprevir by qRT-PCR analysis; assay type: functional, organism-based; conditions: Hepacivirus hominis; in short: as §2
[13] = target: T1, Sialate O-acetylesterase (Homo sapiens) (UniProt Q9HAT2); experiment: Binding affinity to SIAE in human Huh7.5.1 cell lysate infected with HCV at 0.1 to 10 uM incubated for 1 hr followed by 10000 mJ/cm2 UV irradiation for 10 mins and subsequent addition of biotin-N3 measured after 1 hr by ABPP Gel-based by LC/MS/MS analysis; assay type: subcellular
T1 sequence (whole entry): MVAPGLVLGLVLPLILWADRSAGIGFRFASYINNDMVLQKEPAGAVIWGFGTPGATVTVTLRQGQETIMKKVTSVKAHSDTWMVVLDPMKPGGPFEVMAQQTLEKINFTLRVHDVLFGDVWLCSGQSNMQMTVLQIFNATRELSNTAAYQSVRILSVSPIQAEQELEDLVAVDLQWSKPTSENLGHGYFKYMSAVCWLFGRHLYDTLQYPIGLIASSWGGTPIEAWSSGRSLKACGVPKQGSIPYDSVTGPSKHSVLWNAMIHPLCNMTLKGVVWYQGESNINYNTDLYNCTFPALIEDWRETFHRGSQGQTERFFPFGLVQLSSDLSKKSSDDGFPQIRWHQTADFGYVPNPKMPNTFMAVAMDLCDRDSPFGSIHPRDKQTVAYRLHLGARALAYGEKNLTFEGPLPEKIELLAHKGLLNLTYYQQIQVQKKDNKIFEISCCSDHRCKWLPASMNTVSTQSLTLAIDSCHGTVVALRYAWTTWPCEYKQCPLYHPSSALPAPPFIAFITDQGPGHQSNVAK
In short: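 ABPP: Huh7.5.1 cells HCV-infected 2 days were lysed by sonication in PBS with protease inhibitors (~1.5 mg/ml protein). Photo-probe at 1.0–10.0 μM was UV-crosslinked (350 nm, 10000 mJ/cm2, 10 min), then clicked to biotin-N3 (CuSO4/TBTA/TCEP, 1 h RT). Proteins were precipitated, avidin pull-down, washed with SDS, urea, PBS; LC-MS/MS versus negative-probe, competitor and DMSO groups.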

[14] = system: Hepatitis C virus; experiment: Antiviral activity against EGFP-fused HCV JFH-1 harboring K78E/E2-G451R/NS3-M260K/NS5A-T462I mutation infected in human Huh7.5.1 cells assessed as reduction in viral RNA level after 2 days in presence of cyclosporin A by qRT-PCR analysis; assay type: functional, organism-based; conditions: Hepacivirus hominis; in short: as §2
[15] = Selectivity index, ratio of CC50 for African green monkey Vero cells to EC50 for CHIKV infected in African green monkey Vero cells; assay type: toxicity; conditions: read-out: Ratio CC50/EC50
[16] = system: Chikungunya virus; experiment: Antiviral activity against CHIKV infected in African green monkey Vero cells assessed as reduction in viral titre measured at 36 hrs post infection; assay type: functional, organism-based

## CCN(CC)c1ccc(Oc2ccc(-c3[nH]c4cccc(F)c4c(=O)c3C)cc2F)cc1
[1]
  CI: >50
[2]
  selectivity ratio: > 357
[3]
  Activity: Dose-dependent effect
[4]
  selectivity ratio: > 416
[5]
  selectivity ratio: > 7.5
[6]
  CI: >50
[7]
  EC50: 2.8 µM
[8]
  selectivity ratio: > 41
[9]
  CC50 at 48 h: > 2.5 µM
[10]
  Activity: Dose-dependent effect
[11]
  CI: >=10 - 50
[12]
  Activity: Dose-dependent effect
[13]
  Activity: Active
[14]
  Activity: Dose-dependent effect
[15]
  selectivity ratio: > 10
[16]
  EC50: 0.26 µM

— ChEMBL document CHEMBL4334439, “Discovery, Optimization, and Target Identification of Novel Potent Broad-Spectrum Antiviral Inhibitors” (J Med Chem, 2019)
